We go through four compounds from PMC5791907 (European journal of medicinal chemistry, 2018).

As usually defined, the IC50 is the concentration at which inhibition is half-maximal.

The test system of test [1] is HeLa cells. Kind of test: Flow cytometric analysis of cell cycle distribution. The format is cell-based, human. To be noted: 24 h treatment, evident at 500 nM. Put shortly:
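HeLa cells (5 × 10^5) exposed to a range of test compound concentrations for 24 h, collected, and fixed in ice-cold 70% ethanol. Treated with lysis buffer containing RNase A and 0.1% Triton X-100, stained with PI, then analysed by flow cytometry. Phase distribution taken from DNA histograms. Mean ± SEM of two independent experiments.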
A general note: In flow cytometry, cells or beads pass a laser one at a time.

Test [2] relates to HeLa cells. Kind of test: Apoptosis assay. The test is classed as cell-based, human. The note with it: 24 h incubation, further increased at 48 h.
Test [3] concerns HeLa cells. The experiment in a line: ROS production. The format is cell-based, human. The note with it: 250 nM, starting after 12–24 h.
Test [4] concerns HeLa cells. Kind of test: Western blot analysis of cell cycle checkpoint and apoptosis proteins. The format is cell-based, human. (In general: In western blotting, separated proteins are transferred to a membrane and probed.)
In test [5] the test system is HeLa cells. Kind of test: Mitochondrial membrane potential. The format is cell-based, human. To be noted: 100–250 nM, 6-48 h. Put shortly: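 HeLa cells treated with test compound for 6, 12, 24 or 48 h, then stained with the lipophilic cationic probe JC-1. Mitochondrial potential read by flow cytometry. Data are mean ± SEM of three independent experiments.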
Test [6] deals with L1210, FM3A, CEM and HeLa cell lines. The experiment in a line: Antiproliferative activity over the panel of four cancer cell lines. The test is classed as cell-based. In short, it runs like this:
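Cells were seeded at 300,000–500,000 cells/mL with serial dilutions of test compound and incubated at 37 °C: 2 days for L1210 and FM3A, 3 days for CEM, and 4 days for HeLa. Cell number was counted with a Coulter counter. For each line, IC50 was the concentration that inhibited proliferation by 50%.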

Turning to `COC(=O)c1sc(-c2ccccc2)cc1Nc1cc(OC)c(OC)c(OC)c1` [Compound 4a, Methyl 5-phenyl-3-[(3,4,5-trimethoxyphenyl)amino]thiophene-2-carboxylate], the “Effect on cell cycle progression” value in test [1] is reported as “induced a G2/M arrest”. Moreover, the “Induction of apoptosis (annexin-V/PI)” value in test [2] is “induced a significant proportion of apoptotic cells”.

Consider `COC(=O)c1sc(-c2cccs2)cc1Nc1cc(OC)c(OC)c(OC)c1` [Compound 4c, Methyl 4-[(3,4,5-trimethoxyphenyl)amino]-[2,2′-bithiophene]-5-carboxylate], for which the ROS production result in test [3] is listed as “induced significant production of ROS”. Also, the PARP cleavage entry in test [4] was “concentration-and time-dependent cleavage of PARP”. For the same compound, the “cyclin B1 expression” value in test [4] (24 h, concentration-dependent, marked reduction at 48 h) is “increase in cyclin B1 expression”. For the same compound, the cdc25c expression result in test [4] (24 h, even at 100 nM) was “marked reduction in the expression of phosphatase cdc25c”. In addition, the “phosphorylated Cdk1” value in test [4] (24 h and 48 h, 250 nM) is reported as “decrease in the phosphorylated form of cyclin dependent kinase-1”. For the same compound, the “expression of anti-apoptotic proteins Bcl-2 and Mcl-1” value in test [4] (starting after 24 h, even at 0.1 μM) was “decreased”. Further, the “Mitochondrial depolarization (cells with low Δψmt)” value in test [5] was “time-dependent increase in the percentage of cells with low Δψmt”. The “Effect on cell cycle progression” value in test [1] is given as “induced a G2/M arrest”. In test [6] (read-out: mean IC50 value (antiproliferative activity), mean over cell lines), the concentration for half-maximal inhibition (IC50) was 140 nM. For the same compound, the “Induction of apoptosis (annexin-V/PI)” value in test [2] is “induced a significant proportion of apoptotic cells”.

`COC(=O)c1sc(-c2ccc(C)cc2)cc1Nc1cc(OC)c(OC)c(OC)c1` [Compound 4i, Methyl 5-(p-tolyl)-3-[(3,4,5-trimethoxyphenyl)amino]thiophene-2-carboxylate]: the “Effect on cell cycle progression” value in test [1] is on record as “induced a G2/M arrest”. Besides, the “Induction of apoptosis (annexin-V/PI)” value in test [2] was “induced a significant proportion of apoptotic cells”.

`COC(=O)c1sc(-c2cc(OC)c(OC)c(OC)c2)cc1Nc1cc(OC)c(OC)c(OC)c1` [Compound 4p, Methyl 5-(3,4,5-trimethoxyphenyl)-3-[(3,4,5-trimethoxyphenyl)amino]thiophene-2-carboxylate]: the “antiproliferative activity (in words)” value in test [6] (four cancer cell lines) was “not active”.
